From PubChem BioAssay
Hits are enriched below; roughly 2.1% of the tested compounds scored in any of these assays.
CXCR6 block – CXCR6 receptor inhibitors, primary screen, cell-based, beta-arrestin, luminescence, CHO-K1 PathHunter, 1536-well. C-X-C chemokine receptor type 6 (Homo sapiens), O00574. inhibition, % at 20 µM. actives 0.36% (n = 360,000). AID 602244, 2012; in the data active = inhibition above about 34%, passing the limit was not always enough;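 note: antagonist mode with CXCL16 agonist at 10 nM final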
APJ agonist – agonists of human apelin receptor APJ, primary screen, CHO-K1 cells, PathHunter beta-arrestin, luminescence | P35414 | 0% DMSO wells, 100% apelin | activation, % at 20 µM | actives 0.11% (n = 330,000) | AID 2520, 2010;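 active = activation more than six SD over the plate average, tested at 20 µM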
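Material: engineered CHO-K1 APJ arrestin reporter cells; amount: 1000 CHO-K1 reporter cells seeded per well; incubation: compound stimulation 90 min at 25 °C, detection 60 min; signal: luminescent beta-gal fragment complementation, chemiluminescent substrate; read-out basis: APJ agonist activity; controls: DMSO-only wells as negative, 10 nM Apelin-13 as positive control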
EBI2 antag – EBI2 receptor antagonists, beta-arrestin recruitment, primary screen, cell-based, luminescence, 7a,25-OHC stimulation, uHTS. G-protein coupled receptor 183 (Homo sapiens), P32249. 7a,25-OHC stimulated. inhibition, % at 5 µM. actives 0.81% (n = 360,000). AID 651636, 2012; in the data active = inhibition above about 38%;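 note: enzyme fragment complementation signal reports receptor beta-arrestin coupling in cells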
HTR2A ag – mouse Htr2a agonists via beta-arrestin recruitment, primary screen, cell-based, luminescence; actives 0.66% (n = 360,000); 5-hydroxytryptamine receptor 2A (Mus musculus), P35363; CHO-K1 mHTR2A beta-arrestin complementation; percent of 30 µM serotonin response; activation, % at 7.6 µM;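 active = activation above a run cutoff, the mean activation of all tested compounds plus 3 SD, cut at about 14% in these data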
Target sequence (P35363 whole entry, looked up): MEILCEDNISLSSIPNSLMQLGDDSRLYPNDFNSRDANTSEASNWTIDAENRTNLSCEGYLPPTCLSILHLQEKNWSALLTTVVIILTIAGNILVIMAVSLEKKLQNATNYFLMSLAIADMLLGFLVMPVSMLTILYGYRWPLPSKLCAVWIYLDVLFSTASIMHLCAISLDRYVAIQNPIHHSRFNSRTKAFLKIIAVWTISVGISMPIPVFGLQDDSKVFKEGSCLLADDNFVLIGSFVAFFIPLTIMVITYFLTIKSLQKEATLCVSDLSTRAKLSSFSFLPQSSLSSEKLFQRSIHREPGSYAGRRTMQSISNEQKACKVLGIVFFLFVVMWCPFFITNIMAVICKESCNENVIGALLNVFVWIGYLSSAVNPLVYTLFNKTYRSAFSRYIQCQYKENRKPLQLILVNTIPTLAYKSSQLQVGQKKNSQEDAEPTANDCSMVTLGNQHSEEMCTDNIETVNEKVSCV
CCR6 antagonist – CCR6 receptor antagonists, primary screen, cell-based, CHO-K1, luminescence, beta-arrestin, uHTS; inhibition, % at 20 µM; C-C chemokine receptor type 6 (Homo sapiens), P51684; actives 0.49% (n = 340,000); CHO-K1 CCR6 PathHunter beta-arrestin, CCL20-stimulated;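 active = compounds whose inhibition of the agonist-driven luminescence signal at 20 µM reaches about 50%, limit read from the data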;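 note: cells stimulated with CCL20 at 14 nM final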
APJ antag – antagonists of human apelin receptor APJ, primary screen, CHO-K1 cells, beta-arrestin complementation, luminescence. P35414. inhibition, % at 20 µM. actives 0.32% (n = 330,000);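 active = inhibition above about 40% at 20 µM, limit read from the data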;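 note: cells challenged with 10 nM apelin-13 agonist together with compound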
EBI2 antag conf – EBI2 antagonist hit retest, beta-arrestin, confirmation, cell-based, single concentration, luminescence, 7a,25-OHC stimulation. 7a,25-OHC antagonism. shares compounds with EBI2 antag. inhibition, % at 5 µM. actives 29% (n = 2,400);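 active = inhibition of at least 50%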
EBI2 ag – EBI2 agonist activity of antagonist hits, confirmation, counter-screen for EBI2 antagonist project, cell-based, single concentration, agonist mode, luminescence | shares compounds with EBI2 antag | EBI2-expressing cells, 60 min; 0% vehicle, 100% 7α,25-dihydroxycholesterol control | activation, % at 5 µM | 2,400 tested, under 10 active;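 active = activation of at least 50%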
bGal counter – E. coli beta-galactosidase enzyme inhibition, confirmation, counter-screen for EBI2 antagonist project, biochemical, luminescence, single concentration; shares compounds with EBI2 antag; purified beta-galactosidase, luminescent Galacton Star, 15 min; inhibition, % at 5 µM; actives 1% (n = 2,400);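 active = replicate-average signal at least 3 plate SD below neutral wells, shown as high inhibition, flagging enzyme-inhibiting false positives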;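 note: higher means stronger loss of beta-gal luminescence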
Numbers stand for hits; . = inactive; / = not tested or not shown.

SMILES	CXCR6 block	APJ agonist	EBI2 antag	HTR2A ag	CCR6 antagonist	APJ antag	EBI2 antag conf	EBI2 ag	bGal counter
CCOC(=O)c1ccc(N=c2sc(C(=O)OC)cc(=O)n2-c2ccc(C(=O)OCC)cc2)cc1	.	.	79.2	.	.	.	73.5	.	.
Cn1cc(S(=O)(=O)N2CCc3ccccc32)cc1C(=O)Nc1ccc(Cl)cc1	.	.	45.6	.	.	.	.	.	.
COc1ccc(NC(=O)CN2c3cccc4cccc(c34)S2(=O)=O)c(OC)c1	.	.	.	.	.	.	/	/	/
Cc1ccc(C(=O)NCC(=O)N2CCCCCC2)cc1	.	.	.	.	.	.	/	/	/
CCN1C[C@@H]2[C@@H]3C(=O)N(Cc4ccccc4)C(=O)[C@@H]3[C@](Cc3ccccc3)(C1=O)N2C(=O)c1ccc(C(C)(C)C)cc1	.	/	.	.	.	/	/	/	/
CCOc1ccc(NC(=O)N2CCC(c3ccc(C)cc3)C2)cc1 (configuration not stated)	.	.	81	.	.	.	55	.	.
O=C(Cc1c[nH]c2ccccc12)NCc1ccc(Cl)cc1	.	.	.	.	.	.	/	/	/
CCOC(=O)C1CCCCN1C(=O)c1ccc2nc(Cc3ccc(OC)cc3)oc2c1 (configuration not stated)	.	.	61.1	.	.	.	.	.	.
COc1ccc(NC(=O)N2CCN(c3ccc([N+](=O)[O-])cc3)CC2)cc1	.	.	62	.	.	.	.	.	.
O=C(c1ccc(F)cc1)C1CCN(C(=O)c2ccc(Cl)cc2)CC1	.	/	82.6	.	.	/	53.7	.	.
O=C(NC1CCCCC1)[C@@H]1CC=C[C@@H]2CCN(C3CCCCC3)C(=O)[C@@H]21	.	.	.	.	.	.	/	/	/
CN1C(C(=O)NCc2ccco2)CC2Cn3c(nc4cc5ccccc5cc43)C21 (configuration not stated)	.	.	.	.	.	.	/	/	/
COc1cccc(C(C(=O)NC2CCCCC2)N(C(=O)c2cccs2)c2ccc3c(c2)OCO3)c1 (configuration not stated)	.	.	48.4	.	.	.	.	.	.
O=C(Cn1cnc2ccccc2c1=O)NCC(=O)N1CCN(Cc2ccc3c(c2)OCO3)CC1	.	.	.	.	.	.	/	/	/
CCc1nn(CC(=O)N2CCN(c3ccc(F)cc3)CC2)c(=O)c2cc3occc3n12	.	.	.	.	.	.	/	/	/
Cc1cccc(C(=O)NCC(=O)N2CC(=O)Nc3ccccc32)c1	.	.	.	.	.	.	/	/	/
COC(=O)c1cc(=O)n(Cc2ccc(OC)c(OC)c2)c(=Nc2ccc(F)cc2)s1	.	.	70.0	.	.	.	50.5	.	.
CN1CCN(C(=O)/C=C/c2ccc(Cl)cc2)CC1	.	.	92.8	.	.	.	79.0	.	.
O=C(Nc1ccc(C(=O)O)cc1)/C(=C\c1ccc(F)cc1)NC(=O)c1ccco1	.	.	.	.	.	.	/	/	/
N#Cc1ccc(OCC(=O)N2CCN(S(=O)(=O)c3cccc(Cl)c3)CC2)cc1	.	.	53.6	.	.	.	.	.	.
CCS(=O)(=O)c1nc(S(=O)(=O)c2ccc(C)cc2)c(N2CCCC2)s1	.	.	.	.	.	.	/	/	/
Cc1cccc(N2CCN(C(=O)Cc3ccc(Br)cc3)CC2)c1C	.	.	46.5	.	.	.	.	.	.
